Results: ChEMBL document CHEMBL4190298, “Stereochemistry of a Second Riolozane and Other Diterpenoids from Jatropha dioica” (J Nat Prod, 2017)
pIC50: −log10 of the molar value.

Experiments:
[1] = Cytotoxicity against African green monkey Vero cells assessed as reduction in cell viability after 3 days by MTT assay; assay type: cell-based; settings: chlorocebus sabaeus
How it was run: (§1)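 Vero cells (ATCC CRL-1586) were grown in advanced DMEM with 2% FBS at 37 °C and 5% CO2 and exposed to compound at 100, 200, 400, 800 or 1600 μM for 3 days. Viability was read by MTT (10 μL of 5 mg/mL stock added). CC50 is the concentration reducing viability by 50% relative to untreated cells, taken as 100%. Triplicate; mean ± SD.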

Human alphaherpesvirus 1 [2] = assay: Antiviral activity against HSV-1 infected in African green monkey Vero cells assessed as inhibition of virus plaque formation after 72 hrs by Giemsa staining based assay; assay type: functional, organism-based; settings: Human alphaherpesvirus 1, Vero
How it was run: (§2)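 Vero cells (ATCC CRL-1586) were grown in advanced DMEM with 2% FBS at 37 °C and 5% CO2. Wells of 5×10^5 cells were infected with 100 PFU HSV-1 or HSV-2 for 1 h at 37 °C. The supernatant was then replaced with medium containing 1% DMSO, 0.32% IgG and compound at 80, 160 or 320 μM. After 72 h, cells were MeOH-fixed and Giemsa-stained. Mock and acyclovir controls; triplicate.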

Human alphaherpesvirus 2 [3] = assay: Antiviral activity against HSV-2 infected in African green monkey Vero cells assessed as inhibition of virus plaque formation after 72 hrs by Giemsa staining based assay; assay type: functional, organism-based; settings: Human alphaherpesvirus 2, Vero; how it was run: as §2
[4] = Selectivity index, ratio of CC50 for African green monkey Vero cells to IC50 for HSV-1 infected in African green monkey Vero cells; assay type: toxicity; settings: HSV-1 infected Vero cells, read-out: Ratio CC50/IC50
[5] = Selectivity index, ratio of CC50 for African green monkey Vero cells to IC50 for HSV-2 infected in African green monkey Vero cells; assay type: toxicity; settings: HSV-2 infected Vero cells, read-out: Ratio CC50/IC50
[6] = Cytotoxicity against African green monkey Vero cells; assay type: cell-based; settings: chlorocebus sabaeus; how it was run: as §1
Human alphaherpesvirus 1 [7] = assay: Antiviral activity against HSV-1 infected in African green monkey Vero cells assessed as inhibition of virus plaque formation; assay type: functional, organism-based; settings: Human alphaherpesvirus 1, Vero; how it was run: as §2
Human alphaherpesvirus 2 [8] = assay: Antiviral activity against HSV-2 infected in African green monkey Vero cells assessed as inhibition of virus plaque formation; assay type: functional, organism-based; settings: Human alphaherpesvirus 2, Vero; how it was run: as §2

pIC50 (Human alphaherpesvirus 1 [2])	pIC50 (Human alphaherpesvirus 2 [3])	pIC50 (Human alphaherpesvirus 1 [7])	pIC50 (Human alphaherpesvirus 2 [8])	SMILES	CC50 at 72 h [1]	selectivity ratio [4]	selectivity ratio [5]	CC50 [6]
< 3.52	< 3.52	–	–	C/C1=C/[C@]23O[C@H]2[C@H](C)C[C@@H]3C(=O)[C@]2(C)C(=O)CC(C)(C)[C@H]2CC1=O	> 1520 µM	–	–	–
3.75	3.76	–	–	C[C@@H]1CC2=C(C1)[C@@H]([C@@]1(C)C(=O)C[C@H]3[C@@H](C1=O)C3(C)C)[C@@H](C)C2=O	584 µM	3.2	3.4	–
–	–	3.68	3.68	C[C@@H]1CC2=C(C1)[C@@H]([C@@]1(C)C(=O)C[C@H]3[C@@H](C1=O)C3(C)C)[C@H](C)C2=O	–	5.8	5.8	1220 µM
5.32	5.51	–	–	Nc1nc2c(ncn2COCCO)c(=O)[nH]1 [ACYCLOVIR]	–	–	–	–
